Laboratory results as given in ChEMBL document CHEMBL3414431, “Synthesis, biological evaluation and molecular docking of some substituted pyrazolines and isoxazolines as potential antimicrobial agents” (2015).
≈ marks a conversion by molar mass, not a printed value.

How the values were obtained:
Candida albicans [1] = assay: Antimicrobial activity against Candida albicans ATCC 12031 assessed as diameter of zone of inhibition at 2 mg/ml after 24 hrs by agar well diffusion method; assay type: functional; conditions: ATCC 12031, 24 h, read-out: DIZ
Summary of the method: (§1)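 Agar well diffusion. Fungi were grown on Sabouraud dextrose agar and bacteria on nutrient agar (peptone, beef extract, NaCl, agar), with the inoculum spread over the medium. Wells were bored and filled with test drug at 2.0 mg/ml in DMSO. Plates sat 1 h at room temperature for diffusion, then 37 °C for 24 h. Inhibition zone diameter (mm, including well) is reported as mean ± SEM.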

Aspergillus fumigatus [2] = assay: Antimicrobial activity against Aspergillus fumigatus ATCC 1022 assessed as diameter of zone of inhibition at 2 mg/ml after 24 hrs by agar well diffusion method; assay type: functional; conditions: ATCC 1022, 24 h, read-out: DIZ; summary of the method: as §1
Aspergillus versicolor [3] = assay: Antimicrobial activity against Aspergillus versicolor ATCC 10072 assessed as diameter of zone of inhibition at 2 mg/ml after 24 hrs by agar well diffusion method; assay type: functional; conditions: ATCC 10072, 24 h, read-out: DIZ; summary of the method: as §1
Aspergillus flavus [4] = assay: Antimicrobial activity against Aspergillus flavus ATCC 9643 assessed as diameter of zone of inhibition at 2 mg/ml after 24 hrs by agar well diffusion method; assay type: functional; conditions: ATCC 9643, 24 h, read-out: DIZ; summary of the method: as §1
Staphylococcus aureus [5] = assay: Antimicrobial activity against Staphylococcus aureus ATCC 25923 assessed as diameter of zone of inhibition at 2 mg/ml after 24 hrs by agar well diffusion method; assay type: functional; conditions: ATCC 25923, 24 h, read-out: DIZ; summary of the method: as §1
Escherichia coli = assay: Antimicrobial activity against Escherichia coli ATCC 25922 assessed as diameter of zone of inhibition at 2 mg/ml after 24 hrs by agar well diffusion method; assay type: functional; conditions: ATCC 25922, 24 h, read-out: DIZ; summary of the method: as §1
Candida albicans [6] = assay: Antimicrobial activity against Candida albicans ATCC 12031 after 48 hrs by two-fold serial dilution method; assay type: functional; conditions: ATCC 12031, 48 h
Summary of the method: (§2)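 Two-fold serial broth dilution of compounds, 100 down to 3.125 (six levels). Each was inoculated with fungal suspension at 10^6 CFU/mL in suitable broth and incubated at 37 °C for 48 h. Growth was judged by turbidity to assign the minimum inhibitory concentration.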

Aspergillus fumigatus [7] = assay: Antimicrobial activity against Aspergillus fumigatus ATCC 1022 after 48 hrs by two-fold serial dilution method; assay type: functional; conditions: ATCC 1022, 48 h; summary of the method: as §2
Aspergillus versicolor [8] = assay: Antimicrobial activity against Aspergillus versicolor ATCC 10072 after 48 hrs by two-fold serial dilution method; assay type: functional; conditions: ATCC 10072, 48 h; summary of the method: as §2
Aspergillus flavus [9] = assay: Antimicrobial activity against Aspergillus flavus ATCC 9643 after 48 hrs by two-fold serial dilution method; assay type: functional; conditions: ATCC 9643, 48 h; summary of the method: as §2
Staphylococcus aureus [10] = assay: microbe, parasite or virus in culture; conditions: ATCC 25923, 24 h, read-out: DIZ
Candida albicans [11] = assay: Antimicrobial activity against Candida albicans ATCC 12031 assessed as diameter of zone of inhibition at 20 microg/disc after 24 hrs by agar well diffusion method; assay type: functional; conditions: ATCC 12031, 24 h, read-out: DIZ
Summary of the method: (§3)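 Fungal inoculum spread on Sabouraud dextrose agar. 6 mm wells bored and filled with test drug at 2.0 mg/ml in DMSO (stock-as-added). Plates held 1 h at room temperature for diffusion, then incubated at 37 °C for 24 h. Inhibition zone diameter measured in mm, including well diameter. Reported as mean ± SEM.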

Aspergillus fumigatus [12] = assay: Antimicrobial activity against Aspergillus fumigatus ATCC 1022 assessed as diameter of zone of inhibition at 20 microg/disc after 24 hrs by agar well diffusion method; assay type: functional; conditions: ATCC 1022, 24 h, read-out: DIZ; summary of the method: as §3
Aspergillus versicolor [13] = assay: Antimicrobial activity against Aspergillus versicolor ATCC 10072 assessed as diameter of zone of inhibition at 20 microg/disc after 24 hrs by agar well diffusion method; assay type: functional; conditions: ATCC 10072, 24 h, read-out: DIZ; summary of the method: as §3
Aspergillus flavus [14] = assay: Antimicrobial activity against Aspergillus flavus ATCC 9643 assessed as diameter of zone of inhibition at 20 microg/disc after 24 hrs by agar well diffusion method; assay type: functional; conditions: ATCC 9643, 24 h, read-out: DIZ; summary of the method: as §3

| SMILES | zone of inhibition at 2000 µg/mL (Candida albicans [1]) [mm] | zone of inhibition at 2000 µg/mL (Aspergillus fumigatus [2]) [mm] | zone of inhibition at 2000 µg/mL (Aspergillus versicolor [3]) [mm] | zone of inhibition at 2000 µg/mL (Aspergillus flavus [4]) [mm] | zone of inhibition at 2000 µg/mL (Staphylococcus aureus [5]) [mm] | zone of inhibition at 2000 µg/mL (Escherichia coli) [mm] | MIC (Candida albicans [6]) [µg/mL] | MIC (Aspergillus fumigatus [7]) [µg/mL] | MIC (Aspergillus versicolor [8]) [µg/mL] | MIC (Aspergillus flavus [9]) [µg/mL] | zone of inhibition at 25 µg/disc (Staphylococcus aureus [10]) [mm] | zone of inhibition at 20 µg/disc (Candida albicans [11]) [mm] | zone of inhibition at 20 µg/disc (Aspergillus fumigatus [12]) [mm] | zone of inhibition at 20 µg/disc (Aspergillus versicolor [13]) [mm] | zone of inhibition at 20 µg/disc (Aspergillus flavus [14]) [mm] |
| --- | --- | --- | --- | --- | --- | --- | --- | --- | --- | --- | --- | --- | --- | --- | --- |
| COc1ccc(C2CC(c3c(O)cc(C)c(Cl)c3C)=NN2)cc1 (centres undefined) | 18 | 18 | 13 | 12 | 11 | 8 | 50 (≈ 151 µM) | 25 (≈ 75.6 µM) | 25 (≈ 75.6 µM) | 6.25 (≈ 18.9 µM) |  |  |  |  |  |
| Cc1cc(O)c(C2=NNC(c3cccc(O)c3)C2)c(C)c1Cl (centres undefined) | 23 | 20 | 21 | 21 | 11 | 9 | 12.5 (≈ 39.5 µM) | 12.5 (≈ 39.5 µM) | 6.25 (≈ 19.7 µM) | 3.12 (≈ 9.86 µM) |  |  |  |  |  |
| Cc1cc(O)c(C2=NNC(c3ccc(N(C)C)cc3)C2)c(C)c1Cl (centres undefined) | 18 | 18 | 13 | 13 | 12 | 8 | 12.5 (≈ 36.4 µM) | 12.5 (≈ 36.4 µM) | 12.5 (≈ 36.4 µM) | 6.25 (≈ 18.2 µM) |  |  |  |  |  |
| COc1ccc(C2CC(c3c(O)cc(C)c(Cl)c3C)=NN2)cc1OC (centres undefined) | 20 | 21 | 16 | 17 | 11 | 8 | 12.5 (≈ 34.6 µM) | 12.5 (≈ 34.6 µM) | 12.5 (≈ 34.6 µM) | 25 (≈ 69.3 µM) |  |  |  |  |  |
| COc1cc(C2CC(c3c(O)cc(C)c(Cl)c3C)=NN2)cc(OC)c1OC (centres undefined) | 20 | 21 | 16 | 15 | 10 | 9 | 12.5 (≈ 32 µM) | 12.5 (≈ 32 µM) | 12.5 (≈ 32 µM) | 12.5 (≈ 32 µM) |  |  |  |  |  |
| Cc1cc(O)c(C2=NOC(c3ccccc3)C2)c(C)c1Cl (centres undefined) | 22 | 21 | 17 | 15 | 11 | 8 | 25 (≈ 82.8 µM) | 12.5 (≈ 41.4 µM) | 25 (≈ 82.8 µM) | 6.25 (≈ 20.7 µM) |  |  |  |  |  |
| COc1ccc(C2CC(c3c(O)cc(C)c(Cl)c3C)=NO2)cc1 (centres undefined) | 22 | 16 | 15 | 16 | 11 | 8 | 12.5 (≈ 37.7 µM) | 25 (≈ 75.3 µM) | 25 (≈ 75.3 µM) | 6.25 (≈ 18.8 µM) |  |  |  |  |  |
| Cc1cc(O)c(C2=NOC(c3ccc(Cl)cc3)C2)c(C)c1Cl (centres undefined) | 22 | 20 | 21 | 20 | 12 | 7 | 12.5 (≈ 37.2 µM) | 6.25 (≈ 18.6 µM) | 12.5 (≈ 37.2 µM) | 12.5 (≈ 37.2 µM) |  |  |  |  |  |
| Cc1cc(O)c(C2=NOC(c3ccccc3Cl)C2)c(C)c1Cl (centres undefined) | 23 | 21 | 20 | 20 | 11 | 8 | 12.5 (≈ 37.2 µM) | 6.25 (≈ 18.6 µM) | 12.5 (≈ 37.2 µM) | 12.5 (≈ 37.2 µM) |  |  |  |  |  |
| COc1ccc(C2CC(c3c(O)cc(C)c(Cl)c3C)=NO2)cc1OC (centres undefined) | 21 | 15 | 14 | 15 | 10 | 9 | 12.5 (≈ 34.5 µM) | 6.25 (≈ 17.3 µM) | 12.5 (≈ 34.5 µM) | 12.5 (≈ 34.5 µM) |  |  |  |  |  |
| COc1cc(C)c(Cl)c(C)c1C(=O)C1=NNCC1c1ccccc1 (centres undefined) | 19 | 20 | 19 | 21 | 10 | 8 | 25 (≈ 72.9 µM) | 6.25 (≈ 18.2 µM) | 12.5 (≈ 36.5 µM) | 6.25 (≈ 18.2 µM) |  |  |  |  |  |
| COc1ccccc1C1CNN=C1C(=O)c1c(OC)cc(C)c(Cl)c1C (centres undefined) | 21 | 18 | 20 | 19 | 9 | 8 | 12.5 (≈ 33.5 µM) | 12.5 (≈ 33.5 µM) | 12.5 (≈ 33.5 µM) | 6.25 (≈ 16.8 µM) |  |  |  |  |  |
| COc1cc(C)c(Cl)c(C)c1C(=O)C1=NNCC1c1ccccc1[N+](=O)[O-] (centres undefined) | 20 | 20 | 19 | 19 | 10 | 9 | 25 (≈ 64.5 µM) | 12.5 (≈ 32.2 µM) | 12.5 (≈ 32.2 µM) | 12.5 (≈ 32.2 µM) |  |  |  |  |  |
| O=C(O)c1cn(C2CC2)c2cc(N3CCNCC3)c(F)cc2c1=O [CIPROFLOXACIN] |  |  |  |  |  |  |  |  |  |  | 24 |  |  |  |  |
| OC(Cn1cncn1)(Cn1cncn1)c1ccc(F)cc1F [FLUCONAZOLE] |  |  |  |  |  |  | 12.5 (≈ 40.8 µM) | 12.5 (≈ 40.8 µM) | 3.12 (≈ 10.2 µM) | 12.5 (≈ 40.8 µM) |  | 21 | 22 | 21 | 21 |
